Test results: paper PMC9585524 (ACS Bio & Med Chem Au, 2022)
Entries after “also recorded” stand apart in the source; their conditions may differ.

Key:
estrogen receptors = conditions: cited from earlier work
U937 cells = test: S1P levels in U937 cells by LC-MS/MS; assay type: cell-based, human; conditions: varying concentrations of 14c, 2 h, Figure 5A, duplicate
Method in brief: (§1)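 U937 cells were grown in RPMI 1640 with 10% FBS, then moved to 0.5% FBS for 24 h. They were treated 2 h with test compound (30–1000 nM) plus 1 μM FTY720. Pellets (2–3 × 10^6 cells) were extracted in methanol/chloroform with deuterated internal standards and base-treated. S1P and FTY720-P were measured by LC-MS/MS, in duplicate.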

hSphK2 = molecular target: T1, hSphK2 (Homo sapiens, UniProt Q9NRA0); assay type: biochemical
T1 sequence (Q9NRA0 1-618 isoform Q9NRA0-2): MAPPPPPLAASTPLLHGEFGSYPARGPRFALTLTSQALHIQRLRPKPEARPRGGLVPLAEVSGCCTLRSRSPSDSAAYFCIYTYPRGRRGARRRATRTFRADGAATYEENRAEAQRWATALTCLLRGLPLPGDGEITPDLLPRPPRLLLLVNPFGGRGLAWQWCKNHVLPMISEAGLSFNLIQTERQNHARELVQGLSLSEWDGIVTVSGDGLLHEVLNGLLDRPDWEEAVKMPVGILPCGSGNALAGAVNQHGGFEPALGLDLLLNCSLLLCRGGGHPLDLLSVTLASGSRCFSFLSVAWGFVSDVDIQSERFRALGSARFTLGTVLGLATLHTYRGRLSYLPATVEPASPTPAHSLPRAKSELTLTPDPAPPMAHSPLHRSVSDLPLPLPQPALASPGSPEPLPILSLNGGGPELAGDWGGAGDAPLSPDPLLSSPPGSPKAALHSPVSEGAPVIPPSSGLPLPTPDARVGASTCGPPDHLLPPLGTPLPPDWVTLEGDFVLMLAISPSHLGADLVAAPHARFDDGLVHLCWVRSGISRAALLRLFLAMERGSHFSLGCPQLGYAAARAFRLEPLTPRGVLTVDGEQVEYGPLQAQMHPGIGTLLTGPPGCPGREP

SphK2 in U937 cells = test: FTY720-P levels in U937 cells; assay type: cell-based, human; conditions: 1 μM FTY720 and 14c at 30–1000 nM, Figure 5B, duplicate
Method in brief: as §1

blood S1P = test: Blood S1P in C57BL/6 mice after a single intraperitoneal dose, LC-MS/MS; assay type: in vivo; conditions: for S1P levels in blood: 5 mg/kg single intraperitoneal injection
Method in brief: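 Male C57BL/6J mice in groups of four received 5 mg/kg test compound i.p. in 2% hydroxypropyl-β-cyclodextrin, and controls got an equal volume of vehicle. Blood was drawn at set times, with the earliest 1–2 min post-dose. Whole blood (10 μL) was extracted in methanol/chloroform with d7-S1P/d7-sphingosine internal standards (48 °C, 16 h), then treated with KOH/methanol. S1P was quantified by LC-MS/MS MRM (380.4 → 264.4).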

Row | Structure (SMILES) | action at estrogen receptors (estrogen receptors) | S1P levels in U937 cells (U937 cells) | selectivity for SphK2 over SphK1 (hSphK2) | FTY720-P levels in U937 cells (SphK2 in U937 cells) | S1P levels in blood (blood S1P; 4 h post dosing) | S1P levels in blood (blood S1P; after 24 h) | circulating (blood) S1P levels (blood S1P; mice, 5 mg/kg, overall statement)
1 | O=C(NCc1ccncc1)C12CC3CC(C1)CC(c1ccc(Cl)cc1)(C3)C2 [compound 1] | tamoxifen-mimetic | – | – | – | – | – | –
2 | Cl.N=C(N)N1CCC[C@H]1c1nc(-c2ccc(CCC3CCCCC3)c(C(F)(F)F)c2)no1 [14c, (S)-2-(3-(4-(2-Cyclohexylethyl)-3-(trifluoromethyl)phenyl)-1,2,4-oxadiazol-5-yl)pyrrolidine-1-carboximidamide Hydrochloride] | – | dose-dependent decrease | ~200 fold | concentration-dependent decrease | doubling | returning close to baseline | sustained increase; also recorded: profound increases
